In brackets after ≈: the same amount, converted by molar mass.
What was measured:
[1] = system: Streptococcus pneumoniae; experiment: Antibacterial activity against macrolide-susceptible Streptococcus pneumoniae 1077 after overnight incubation by agar dilution method; assay type: functional
[2] = system: Streptococcus pyogenes; experiment: Antibacterial activity against macrolide-resistant Streptococcus pyogenes 2094 harboring erm(A) gene after 22 passages and 10 compound-free subculturing by retest method
[3] = system: Streptococcus pneumoniae; experiment: Antibacterial activity against Streptococcus pneumoniae harboring erm(B) and mef(A) gene after overnight incubation by agar dilution method; assay type: functional
Outline: (§1)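 Clinical isolates collected 1998–2008, with macrolide-resistance genes confirmed by PCR. MICs by agar dilution on Mueller-Hinton agar with 5% sheep blood. Inoculum 10^4 CFU/spot, incubated overnight at 35°C in ambient air. S. pneumoniae ATCC 49619 was the quality-control strain in every run.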

[4] = system: Streptococcus pyogenes; experiment: Antibacterial activity against Streptococcus pyogenes harboring erm(B) gene after overnight incubation by agar dilution method; assay type: functional; outline: as §1
[5] = system: Streptococcus pneumoniae; experiment: Antibacterial activity against macrolide-susceptible Streptococcus pneumoniae after overnight incubation by agar dilution method; assay type: functional
Outline: (§2)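 Agar dilution MICs on Mueller-Hinton agar with 5% sheep blood. Inoculum 10^4 CFU/spot, incubated overnight at 35°C in ambient air. Clinical S. pneumoniae or group A streptococcal isolates; resistance genotypes (erm(B), erm(A), mef(A)/mef(E)) were assigned by PCR. S. pneumoniae ATCC 49619 served as QC strain in each run. Range, MIC50 and MIC90 reported per phenotype group.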

[6] = system: Streptococcus pneumoniae; experiment: Antibacterial activity against macrolide-resistant Streptococcus pneumoniae 3009 harboring mutation in 23S rRNA after overnight incubation by agar dilution method; assay type: functional
[7] = system: Streptococcus pyogenes; experiment: Antibacterial activity against macrolide-resistant Streptococcus pyogenes 237 harboring mutation in L4 ribosomal protein after 43 passages and 10 compound-free subculturing by retest method
[8] = system: Streptococcus pneumoniae; experiment: Antibacterial activity against quinolone-resistant Streptococcus pneumoniae after overnight incubation by agar dilution method; assay type: functional
Outline: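 Agar dilution on Mueller-Hinton agar supplemented with 5% sheep blood. Inoculum 10^4 CFU/spot, incubated overnight at 35°C in ambient air. Test strains were clinical pneumococcal isolates. S. pneumoniae ATCC 49619 was included as the quality control strain in each run. MIC range, MIC50 and MIC90 were reported for each susceptibility category.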

[9] = system: Streptococcus pneumoniae; experiment: Antibacterial activity against macrolide-susceptible Streptococcus pneumoniae 7127 harboring S20N mutation in L4 ribosomal protein and A105V mutation in L22 ribosomal protein after 15 passages and 10 compound-free subculturing by retest method; assay type: functional
[10] = system: Streptococcus pneumoniae; experiment: Antibacterial activity against macrolide-resistant Streptococcus pneumoniae 2686 harboring mutation in L4 ribosomal protein after 22 passages and 10 compound-free subculturing by retest method; assay type: functional
[11] = system: Streptococcus pyogenes; experiment: Antibacterial activity against macrolide-resistant Streptococcus pyogenes 2368 harboring erm(B) gene after 18 passages and 10 compound-free subculturing by retest method
[12] = system: Streptococcus pyogenes; experiment: Antibacterial activity against macrolide-resistant Streptococcus pyogenes 2368 harboring erm(B) gene after overnight incubation by agar dilution method
[13] = system: Streptococcus pyogenes; experiment: Antibacterial activity against macrolide-resistant Streptococcus pyogenes 2094 harboring erm(A) gene after 34 passages and 10 compound-free subculturing by retest method
[14] = system: Streptococcus pneumoniae; experiment: Antibacterial activity against macrolide-susceptible Streptococcus pneumoniae 1077 after 43 passages and 10 compound-free subculturing by retest method; assay type: functional
[15] = system: Streptococcus pneumoniae; experiment: Antibacterial activity against penicillin-intermediate Streptococcus pneumoniae after overnight incubation by agar dilution method; assay type: functional
Outline: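 Agar dilution on Mueller-Hinton agar supplemented with 5% sheep blood, inoculum 10^4 CFU/spot, read after overnight incubation at 35°C in ambient air. Clinical isolates with defined genotypes; S. pneumoniae ATCC 49619 quality control strain included in each run. MIC50/MIC90 are MICs inhibiting 50% and 90% of isolates.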

[16] = system: Streptococcus pneumoniae; experiment: Antibacterial activity against macrolide-resistant Streptococcus pneumoniae 1635 harboring erm(A) gene after overnight incubation by agar dilution method; assay type: functional
[17] = system: Streptococcus pyogenes; experiment: Antibacterial activity against macrolide-susceptible Streptococcus pyogenes 2132 after 50 passages following overnight incubation by agar dilution method
[18] = system: Streptococcus pyogenes; experiment: Antibacterial activity against macrolide-resistant Streptococcus pyogenes 2094 harboring erm(A) gene after 5 passages and 10 compound-free subculturing by retest method
[19] = system: Streptococcus pyogenes; experiment: Antibacterial activity against macrolide-resistant Streptococcus pyogenes 2011 harboring mef(A) gene after overnight incubation by agar dilution method
[20] = system: Streptococcus pneumoniae; experiment: Antibacterial activity against macrolide-resistant Streptococcus pneumoniae 1076 harboring erm(B) and mef(A) gene after 14 passages and 10 compound-free subculturing by retest method; assay type: functional
Outline: (§3)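 Multistep selection by daily serial passage in subinhibitory drug concentrations. Medium was cation-adjusted Mueller-Hinton broth plus 5% lysed horse blood. Each day the next inoculum came from the tube 1–2 dilutions below the MIC whose turbidity matched the growth control, for up to 50 days. Clone MICs by CLSI macrodilution; identity to the parent confirmed by SmaI PFGE.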

[21] = system: Streptococcus pyogenes; experiment: Antibacterial activity against macrolide-susceptible Streptococcus pyogenes 2132 after 28 passages and 10 compound-free subculturing by retest method
[22] = system: Streptococcus pneumoniae; experiment: Antibacterial activity against macrolide-resistant Streptococcus pneumoniae 24 harboring erm(B) gene after overnight incubation by agar dilution method; assay type: functional
[23] = system: Streptococcus pyogenes; experiment: Antibacterial activity against macrolide-resistant Streptococcus pyogenes 2368 harboring erm(B) gene after 6 passages and 10 compound-free subculturing by retest method
[24] = system: Streptococcus pneumoniae; experiment: Antibacterial activity against Streptococcus pneumoniae harboring mutation in 23S rRNA after overnight incubation by agar dilution method; assay type: functional; outline: as §1
[25] = system: Streptococcus pyogenes; experiment: Antibacterial activity against macrolide-resistant Streptococcus pyogenes 2011 harboring mef(A) gene after 35 passages and 10 compound-free subculturing by retest method
[26] = system: Streptococcus pyogenes; experiment: Antibacterial activity against macrolide-resistant Streptococcus pyogenes harboring erm(A) gene after overnight incubation by agar dilution method; assay type: functional; outline: as §2
[27] = system: Streptococcus pyogenes; experiment: Antibacterial activity against macrolide-resistant Streptococcus pyogenes 237 harboring mutation in L4 ribosomal protein after 50 passages following overnight incubation by agar dilution method
[28] = system: Streptococcus pneumoniae; experiment: Antibacterial activity against macrolide-resistant Streptococcus pneumoniae 3665 harboring mef(A) gene after 14 passages and 10 compound-free subculturing by retest method; assay type: functional
[29] = system: Streptococcus pyogenes; experiment: Antibacterial activity against Streptococcus pyogenes harboring mutation in L4 ribosomal protein after overnight incubation by agar dilution method; assay type: functional; outline: as §1
[30] = system: Streptococcus pneumoniae; experiment: Antibacterial activity against macrolide-susceptible Streptococcus pneumoniae 1077 after 29 passages and 10 compound-free subculturing by retest method; assay type: functional
[31] = system: Streptococcus pneumoniae; experiment: Antibacterial activity against macrolide-resistant Streptococcus pneumoniae 24 harboring erm(B) gene after 14 passages and 10 compound-free subculturing by retest method; assay type: functional; details: Streptococcus pneumoniae, 24; read-out: MIC; outline: as §3
[32] = Streptococcus pneumoniae, 3665, read-out: MIC

| Structure (SMILES) | MIC [1] [mg/L] | MIC [2] [mg/L] | MIC50 [3] [mg/L] | MIC50 [4] [mg/L] | MIC90 [4] [mg/L] | MIC50 [5] [mg/L] | MIC90 [5] [mg/L] | MIC [6] [mg/L] | MIC [7] [mg/L] | MIC50 [8] [mg/L] | MIC90 [8] [mg/L] | MIC [9] [mg/L] | MIC [10] [mg/L] | MIC [11] [mg/L] | MIC [12] [mg/L] | MIC [13] [mg/L] | MIC [14] [mg/L] | MIC50 [15] [mg/L] | MIC90 [15] [mg/L] | MIC [16] [mg/L] | further results |
| --- | --- | --- | --- | --- | --- | --- | --- | --- | --- | --- | --- | --- | --- | --- | --- | --- | --- | --- | --- | --- | --- |
| CC[C@H]1OC(=O)[C@H](C)C(=O)[C@H](C)[C@@H](O[C@@H]2O[C@H](C)C[C@H](N(C)C)[C@H]2O)[C@](C)(OC)C[C@@H](C)C(=O)[C@H](C)[C@H]2N(CCCCn3cnc(-c4cccnc4)c3)C(=O)O[C@]12C [TELITHROMYCIN] | 0.004 (≈ 0.00493 µM) | 0.125 (≈ 0.154 µM) | 0.5 (≈ 0.616 µM) | 8 (≈ 9.85 µM) | 16 (≈ 19.7 µM) | 0.03 (≈ 0.0369 µM) | 0.03 (≈ 0.0369 µM) | 0.016 (≈ 0.0197 µM) | 0.06 (≈ 0.0739 µM) | 0.03 (≈ 0.0369 µM) | 0.125 (≈ 0.154 µM) | 0.008 (≈ 0.00985 µM) | 0.25 (≈ 0.308 µM) | > 64 | 8 (≈ 9.85 µM) | 0.03 (≈ 0.0369 µM) | 0.06 (≈ 0.0739 µM) | 0.06 (≈ 0.0739 µM) | 0.5 (≈ 0.616 µM) | 0.004 (≈ 0.00493 µM) | MIC90 [3]: 1 mg/L (≈ 1.23 µM); MIC [17]: 0.03 mg/L (≈ 0.0369 µM); MIC [18]: 0.03 mg/L (≈ 0.0369 µM); MIC [19]: 0.5 mg/L (≈ 0.616 µM); MIC [20]: > 64 mg/L; MIC [21]: 0.03 mg/L (≈ 0.0369 µM); MIC [22]: 0.25 mg/L (≈ 0.308 µM); MIC [23]: > 64 mg/L; MIC [24]: 0.03 mg/L (≈ 0.0369 µM); MIC [25]: 0.25 mg/L (≈ 0.308 µM); MIC50 [26]: 0.06 mg/L (≈ 0.0739 µM); MIC90 [26]: 0.125 mg/L (≈ 0.154 µM); MIC [27]: 0.125 mg/L (≈ 0.154 µM); MIC [28]: 0.25 mg/L (≈ 0.308 µM); MIC [28, 32]: 0.25 mg/L (≈ 0.308 µM); MIC [29]: 0.06 mg/L (≈ 0.0739 µM); MIC [30]: 0.125 mg/L (≈ 0.154 µM) |
| CCC[C@@H]1C[C@@H](C(=O)N[C@@H]([C@H]2O[C@H](SC)[C@H](O)[C@@H](O)[C@H]2O)[C@H](C)Cl)N(C)C1 [CLINDAMYCIN] | 0.016 (≈ 0.0376 µM) | > 64 | 0.06 (≈ 0.141 µM) | > 64 | > 64 | 0.03 (≈ 0.0706 µM) | 0.06 (≈ 0.141 µM) | 1 (≈ 2.35 µM) | 1 (≈ 2.35 µM) | 0.03 (≈ 0.0706 µM) | 64 (≈ 151 µM) | 1 (≈ 2.35 µM) | 0.03 (≈ 0.0706 µM) | > 64 | > 64 | > 64 | 0.03 (≈ 0.0706 µM) | 0.125 (≈ 0.294 µM) | > 64 | 0.06 (≈ 0.141 µM) | MIC [17]: 0.06 mg/L (≈ 0.141 µM); MIC [18]: 0.06 mg/L (≈ 0.141 µM); MIC [19]: 0.06 mg/L (≈ 0.141 µM); MIC [20]: > 64 mg/L; MIC [21]: 0.03 mg/L (≈ 0.0706 µM); MIC [31]: > 64 mg/L; MIC [22]: > 64 mg/L; MIC [23]: > 64 mg/L; MIC [24]: 0.03 mg/L (≈ 0.0706 µM); MIC [25]: 0.06 mg/L (≈ 0.141 µM); MIC50 [26]: 0.125 mg/L (≈ 0.294 µM); MIC90 [26]: 0.25 mg/L (≈ 0.588 µM); MIC [28, 32]: 0.03 mg/L (≈ 0.0706 µM); MIC [29]: 0.06 mg/L (≈ 0.141 µM); MIC [30]: 4 mg/L (≈ 9.41 µM) |

Reference: ChEMBL document CHEMBL1240350, “In vitro activity of CEM-101 against Streptococcus pneumoniae and Streptococcus pyogenes with defined macrolide resistance mechanisms” (Antimicrob Agents Chemother, 2010)
